According to ChEMBL document CHEMBL5352422, “Development of l-Dopa-containing diketopiperazines as blood-brain barrier shuttle” (Eur J Med Chem, 2022):
Active and inactive are the calls of the source. No cut-off for these calls is given here.

Experiments:
PC-12 = test: Inhibition of MPP+ induced GSH level in rat PC-12 cells at 100 nM preincubated with compound for 24 hrs followed by MPP+ treatment for 24 hrs by DTNB reagent based analysis; assay type: functional, cell-based; conditions: time 48.0 hrs
[1] = Antioxidant activity against rat Cerebral cortex cell assessed as trolox equivalent of total antioxidant capacity at 100 nM incubated for 24 hrs (14.7 to 27.5 mmolequiv/L ); assay type: functional, Cerebral cortex neuron
[2] = Antioxidant activity against rat Cerebral cortex cell assessed as trolox equivalent of total antioxidant capacity at 250 nM incubated for 24 hrs (14.7 to 27.5 mmolequiv/L ); assay type: functional, Cerebral cortex neuron
[3] = Antioxidant activity against Primary human whole blood cell assessed as trolox equivalent of total antioxidant capacity at 250 nM incubated for 24 hrs (19.3 to 32.5 mmolequiv/L ); assay type: functional
[4] = Antioxidant activity against Primary human whole blood cell assessed as trolox equivalent of total antioxidant capacity at 500 nM incubated for 24 hrs (19.3 to 32.5 mmolequiv/L ); assay type: functional
[5] = Antioxidant activity against rat Cerebral cortex cell assessed as H2O2 equivalent of total oxidative stress at 500 nM incubated for 24 hrs (0.7 to 2.3 micromolequiv/L); assay type: functional, Cerebral cortex neuron
[6] = Antioxidant activity against Primary human whole blood cell assessed as H2O2 equivalent of total oxidative stress at 100 nM incubated for 24 hrs (0.6 to 1.9 micromolequiv/L); assay type: functional
[7] = Antioxidant activity against Primary human whole blood cell assessed as H2O2 equivalent of total oxidative stress at 250 nM incubated for 24 hrs (0.6 to 1.9 micromolequiv/L); assay type: functional
[8] = Antioxidant activity against Primary human whole blood cell assessed as H2O2 equivalent of total oxidative stress at 500 nM incubated for 24 hrs (0.6 to 1.9 micromolequiv/L); assay type: functional
[9] = Induction of DNA damage in rat Cerebral cortex cell assessed as 8-OH-dG adducts formation at 10 nM incubated for 24 hrs by Comet assay (reference value: 0.14 to 1.92 pg/ml); assay type: functional, Cerebral cortex neuron
[10] = Induction of DNA damage in rat Cerebral cortex cell assessed as 8-OH-dG adducts formation at 50 nM incubated for 24 hrs by […] (reference value: 0.14 to 1.92 pg/ml); assay type: functional, Cerebral cortex neuron
Method in brief: (§1)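 Primary rat cerebral cortex neurons from fetuses, grown in neurobasal medium with FCS on poly-D-lysine flasks and used after 8 days. Aqueous compound at 10–500 nM for 24 h at 37 °C. Untreated cultures served as negative control and MMC 10^-7 M as positive control. 8-OH-dG measured with a commercial ELISA-type kit and reported in pg/mL. Four independent experiments, mean ± SD.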

[11] = Induction of DNA damage in rat Cerebral cortex cell assessed as 8-OH-dG adducts formation at 100 nM incubated for 24 hrs by […] (reference value: 0.14 to 1.92 pg/ml); assay type: functional, Cerebral cortex neuron
[12] = Induction of DNA damage in rat Cerebral cortex cell assessed as 8-OH-dG adducts formation at 500 nM incubated for 24 hrs by […] (reference value: 0.14 to 1.92 pg/ml); assay type: functional, Cerebral cortex neuron; method in brief: as §1
[13] = Induction of DNA damage in Primary human whole blood cell assessed as 8-OH-dG adducts formation at 250 nM incubated for 24 hrs by […] (reference value: 0.12 to 2.21 pg/ml); assay type: functional
[14] = Induction of DNA damage in Primary human whole blood cell assessed as 8-OH-dG adducts formation at 500 nM incubated for 24 hrs by […] (reference value: 0.12 to 2.21 pg/ml); assay type: functional
[15] = Induction of DNA damage in rat Cerebral cortex cell assessed as total DNA damage score at 10 nM incubated for 24 hrs by Comet assay (reference value: 36.8 to 89.2); assay type: functional, Cerebral cortex neuron
[16] = Induction of DNA damage in rat Cerebral cortex cell assessed as total DNA damage score at 50 nM incubated for 24 hrs by Comet assay (reference value: 36.8 to 89.2); assay type: functional, Cerebral cortex neuron
[17] = Genotoxicity in human Lymphocyte assessed as sister chromatid exchange measured per cells at 250 nM incubated for 72 hrs giemsa staining based fluorescence method (reference value: 6.6 to 14.3); assay type: toxicity, cell-based; conditions: 0.25 µM
[18] = Genotoxicity in human Lymphocyte assessed as micronuclei formation measured per 1000 cells at 250 nM incubated for 72 hrs giemsa staining based analysis (reference value: 4.5 to 17.9); assay type: toxicity, cell-based; conditions: 0.25 µM
Method in brief: (§2)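 Human whole-blood lymphocyte cultures with phytohemagglutinin, incubated with compound for 72 h at 37 °C. Cytochalasin B added at 44 h. Cells fixed in ice-cold methanol/acetic acid 1:1, cytospun, Giemsa-stained. At least 1000 binucleated lymphocytes per concentration scored for micronuclei by one observer.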

[19] = Genotoxicity in human Lymphocyte assessed as micronuclei formation measured per 1000 cells at 500 nM incubated for 72 hrs giemsa staining based analysis (reference value: 4.5 to 17.9); assay type: toxicity, cell-based; conditions: 0.5 µM; method in brief: as §2
[20] = Stability of the compound in stimulated gastric fluid at 40 mg/ml pepsin by measuring half life measured upto 60 mins by HPLC analysis; assay type: ADME; conditions: simulated gastric fluid with pepsin
Method in brief: (§3)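 USP simulated gastric fluid containing pepsin, preheated, in a 37 °C shaking water bath. Samples at 0, 15, 30 and 60 min were deproteinized with ice-cold acetonitrile containing 0.5% formic acid, centrifuged at 4 °C, filtered and analyzed by HPLC. Means of three experiments.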

[21] = Stability of the compound in stimulated intestinal fluid at 10 mg/ml pancreatin by measuring half life measured upto 180 mins by HPLC analysis; assay type: ADME; conditions: simulated intestinal fluid with pancreatin
Method in brief: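 USP simulated intestinal fluid containing pancreatin, in a 37 °C shaking water bath. Samples at 0, 60, 120 and 180 min were quenched with ice-cold acetonitrile containing 0.5% formic acid, centrifuged at 4 °C for 10 min, filtered and analyzed by HPLC. Means of three experiments ± SD.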

[22] = Stability of the compound in hydrochloric acid buffer assessed as chemical hydrolysis by measuring observed rate constant at pH 1.2; assay type: physicochemical
Method in brief: (§4)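 Chemical hydrolysis at 37 °C in hydrochloric acid buffer pH 1.2 or phosphate buffer pH 7.4. Remaining compound followed by HPLC with UV detection. t1/2 and k_obs are means of three experiments ± SD.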

[23] = Stability of the compound in phosphate buffer assessed as chemical hydrolysis by measuring observed rate constant at pH 7.4; assay type: physicochemical; method in brief: as §4
[24] = Stability of the compound in stimulated gastric fluid at 10 mg/ml pepsin by measuring observed rate constant measured upto 60 mins by HPLC analysis; assay type: ADME; conditions: simulated gi fluid, 1 h; method in brief: as §3
[25] = Stability in human plasma assessed as observed rate constant by HPLC method; assay type: ADME, cell-free
Method in brief: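 Stock added to 37 °C human plasma diluted with 0.02 M phosphate buffer pH 7.4 to 80% plasma. Aliquots taken over time were quenched with 0.01 M HCl in methanol, centrifuged 5 min at 5000 g, and supernatant analyzed by HPLC-UV. t1/2 and k_obs are means of three experiments ± SD.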

[26] = Cytotoxicity against Primary human whole blood cell at 10 to 500 nM incubated for 24 hrs by LDH assay; assay type: toxicity, cell-based; conditions: 0.5 µM, dose 10-500 nM
Method in brief: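 Rat fetal cortical neuron or human whole-blood cultures treated 24 h at 37 °C with aqueous compound at 10–500 nM. LDH released into 100 µL of medium measured by kit as the rate of NAD+ reduction (lactate to pyruvate), absorbance increase at 490 nm. Mitomycin C 10^-7 M as positive control; four independent experiments.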

C#CCSC[C@H]1NC(=O)[C@H](Cc2ccc(OC(C)=O)c(OC(C)=O)c2)NC1=O
inhibition (PC-12): Active
Activity [1]: 15.2 mmolequiv/L
Activity [2]: 15.4 mmolequiv/L
Activity [3]: 19.8 mmolequiv/L
Activity [4]: 19.4 mmolequiv/L
Activity [5]: 0.6 umolequiv/L
Activity [6]: 0.6 umolequiv/L
Activity [7]: 0.7 umolequiv/L
Activity [8]: 0.7 umolequiv/L
Activity [9]: 0.14 pg/mL
Activity [10]: 0.14 pg/mL
Activity [11]: 0.14 pg/mL
Activity [12]: 0.15 pg/mL
Activity [13]: 0.13 pg/mL
Activity [14]: 0.13 pg/mL
Activity [15]: 36.9
Activity [16]: 37.2
Activity [17]: 7.1
Activity [18]: 5.1
Activity [19]: 5.1
half-life [20]: 57.1 h
half-life [21]: 3.51 h
Kobs [22]: 0.005 h⁻¹
Kobs [23]: 0.015 h⁻¹
Kobs [24]: 0.008 h⁻¹
Kobs [25]: 0.332 h⁻¹
Activity [26]: Non-Toxic

C=CCSC[C@H]1NC(=O)[C@H](Cc2ccc(OC(C)=O)c(OC(C)=O)c2)NC1=O
inhibition (PC-12): inactive
Activity [1]: 14.4 mmolequiv/L
Activity [2]: 14.7 mmolequiv/L
Activity [3]: 18.8 mmolequiv/L
Activity [4]: 18.4 mmolequiv/L
Activity [5]: 0.7 umolequiv/L
Activity [6]: 0.7 umolequiv/L
Activity [7]: 0.7 umolequiv/L
Activity [8]: 0.7 umolequiv/L
Activity [9]: 0.14 pg/mL
Activity [10]: 0.13 pg/mL
Activity [11]: 0.15 pg/mL
Activity [12]: 0.15 pg/mL
Activity [13]: 0.12 pg/mL
Activity [14]: 0.13 pg/mL
Activity [15]: 36.3
Activity [16]: 36.4
Activity [17]: 7.1
Activity [18]: 5.2
Activity [19]: 5.2
half-life [20]: 22.4 h
half-life [21]: 0.68 h
Kobs [22]: 0.037 h⁻¹
Kobs [23]: 0.022 h⁻¹
Kobs [24]: 0.029 h⁻¹
Kobs [25]: 7.22 h⁻¹
Activity [26]: Non-Toxic
